Results on 95 molecules are retold here after ChEMBL document CHEMBL4513216, “Probing the Open Global Health Chemical Diversity Library for Multistage-Active Starting Points for Next-Generation Antimalarials” (ACS Infect Dis, 2020).

The series is described as follows: Toxicity liver stage against HepG2, at 10uM. Type of series: cell-based. Set-up: test concentration 10 uM, cell line HepG2-A16-CD81EGFP. The note with it: human, HepG2-A16-CD81EGFP cells; read-out: INHIBITION
Summed up: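 Uninfected HepG2-A16-CD81EGFP cells, 3 × 10^3 per well, 1536-well, plated on prespotted compound at 10 μM final, parasite-free screening media added to match infected plates; puromycin 10 μM positive, DMSO 0.5% negative; run in parallel with 48 h PbLuc assay at 37 °C, 5% CO2; viability by CellTiter-Glo luminescence, normalized to controls.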

Take `CN1CCCN(C(C(=O)O)c2ccc3c(c2)OCO3)CC1` (stereo not given): the cytotoxicity at 10 µM is 1.83%. To `COc1cccc(OC)c1CN1CC(=O)N(c2ccc(C)cc2)CC1C` (stereo not given) belongs 1.64%. To `CC(C)C(=O)N1CCN(Cc2ccccn2)CC2(CC(=O)N(C)C2)C1` (stereo not given) belongs 0.0515%.

For `O=C(CO)N1CCCC(c2cc(C(F)(F)F)[nH]n2)C1` (stereo not given), the cytotoxicity at 10 µM was -5.12%. As for `CN(Cc1ccsc1)C(=O)CN1CCOC(Cn2cncn2)C1` (stereo not given), the cytotoxicity at 10 µM was -1.14%. To `Cn1cc(C(=O)N2CCCC(c3cnccn3)C2)cn1` (stereo not given) belongs -10.5%; to `CCc1nc(N)nc(NCCC(=O)NC2CCCCC2)c1C`, -38.9%; to `CCN1CCCC(c2c(-c3ccccc3)ncn2CCCO)C1` (stereo not given), -3.41%. To `CCc1cnc(NCc2ccccc2Cn2cccn2)nc1` belongs -2.45%. In the case of `Cc1nccn1-c1cc(CNC(=O)CCC2CCCO2)ccn1` (stereo not given), the cytotoxicity at 10 µM was -3.09%. To `O=C(O)[C@@H]1CN(C(=O)c2ccc(F)c(F)c2)C[C@H]1c1cccc(F)c1` belongs -113%; to `O=C1[C@@H]2CCN(Cc3ccoc3)C[C@@H]2OCCN1c1cccnc1`, -74.6%; to `Cn1cc(CN2CCCC(Cn3cc(CCCO)nn3)C2)cn1` (stereo not given), -3.51%. `COCCn1ccnc1C1CCN(C(=O)CSc2nnc(C)s2)CC1`: the cytotoxicity at 10 µM was 5.4%. In the case of `Cc1n[nH]c(C2CN(C(=O)c3scnc3C)CCO2)n1` (stereo not given) it was 10.6%; in that of `COc1ccc(C)cc1S(=O)(=O)NCC(c1cccn1C)N(C)C` (stereo not given), -11.9%; in that of `CC(=O)N1CCC(N2CCN3C(=O)N(Cc4ccccn4)C[C@H]3C2)CC1`, 2.26%.

In the case of `CCN1C(=O)C2(CCOCC2)c2cc(NC(=O)c3cnoc3C)ccc21`, the cytotoxicity at 10 µM is -2.54%. In the case of `Cc1ccc(S(=O)(=O)N2CCC(Cn3cc(C(C)(C)N)nn3)CC2)s1` it was 6.74%; in that of `CN1[C@@H](c2ccccc2)[C@@H](C(=O)NCC2CCOCC2)C[C@@]1(C)C(=O)O`, -40.4%; in that of `O=C(Nc1ccccc1)N1CCC(n2cc3[nH]cccc-3c2=O)CC1`, -3.73%.

With `COC(=O)c1ccc(N2CCN(CCN3CCOCC3)C(C)C2)cc1` (stereo not given), the cytotoxicity at 10 µM was -13.6%. As for `Cn1nc(CN2CCCCC2)c2c1CN(C(=O)c1ccccc1)C2`, the cytotoxicity at 10 µM was determined as 4.83%.

For `Cc1nc(CN2CCN(C(=O)c3sccc3C)CC2)cs1`, the cytotoxicity at 10 µM was 0.96%. As for `CC(=O)N1CCCC1c1cccc(NCc2ccccc2F)n1` (stereo not given), the cytotoxicity at 10 µM was -13.8%. Consider `CNC(=O)[C@@H]1C[C@H](n2cc(-c3ccc(CN4CC=CC4)cc3)nn2)CN1`, for which the cytotoxicity at 10 µM is 3.46%. To `CCc1noc(-c2ccc(SCC(=O)O)nc2)n1` belongs -10.9%; to `CN(CCCO)Cc1cc(Cl)ccc1OCC(O)CN1CCCCCC1` (stereo not given), 2.71%; to `CN1CCN(C(=O)CCCc2ccccc2)CC(O)(Cn2cccn2)C1` (stereo not given), -1.93%. In the case of `CC(C)COCCC(=O)NCCC(=O)N1CCN(c2ccccn2)CC1` it was 9.46%. In the case of `CN1CCCN(c2nccc(-c3cncnc3C3CCCCC3)n2)CC1` it was -6.25%; in that of `Cc1ccc(NC(=O)NCCCc2n[nH]c(N)c2C#N)cc1`, -4.71%; in that of `Cn1cnnc1S(=O)(=O)C1CCN(C(=O)c2ccco2)CC1`, -2.28%. On to `COCCNC(=O)c1sc2ccccc2c1C1CCC(CN)CC1` (stereo not given), for which the cytotoxicity at 10 µM was -2.98%. To `N#Cc1ccc(NCc2cccc(OCC3CCCO3)c2)nc1` (stereo not given) belongs 1.25%; to `Cc1nnsc1C(=O)NCc1nn(C2CCCC2)c2c1CCCC2`, -0.543%; to `Cc1ccc(N2CC[C@@H]3[C@@H]2CCN3C(=O)c2cscn2)nn1`, 5.38%. To `CCCN1CCN(Cc2cccc(OCC(N)=O)c2)[C@H]2CS(=O)(=O)C[C@H]21` belongs 2.77%; to `CCn1nc2c(cc1=O)CN(Cc1nc(-c3ccco3)no1)CC2`, -3.34%; to `CCc1ccc(-c2cn(CCSc3ncn[nH]3)nn2)nc1`, -0.89%. In the case of `O=C(NC1CC1)c1cc(NC(=O)N2CCOCC2)ccc1Cl` it was -4.15%.

Take `CNc1cc2c(nn1)CCN(C(=O)c1ccc3c(c1)OCO3)C2`: the cytotoxicity at 10 µM was 6.85%. In the case of `COCc1nc(CN2CCC3(CCCO3)CCC2=O)no1` (stereo not given) it was -10.3%; in that of `CC1CCCN(c2ncc(-c3ccccc3F)c(-c3nccn3C)n2)C1` (stereo not given), 26.8%.

For `Cc1cccc(NC(=O)NC2CCC3(C2)OCCO3)c1Cl` (stereo not given), the cytotoxicity at 10 µM turned out to be 10.6%. For the molecule `Cc1[nH]nc(CCC(=O)NCC2COc3ccccc3C2)c1C` (stereo not given), the cytotoxicity at 10 µM is -43.4%. To `CCN(Cc1nnsc1Cl)C(C)c1ccc(C#N)cc1` (stereo not given) belongs 18.9%. In the case of `CSc1nsc(SCC(=O)c2cc3c(cc2Cl)NC(=O)C3)n1` it was 5.13%; in that of `CCc1nsc(NC2CCOC3(CCCC3)C2)n1` (stereo not given), 13%.

As for `O=c1[nH]cc(N2CCCCCC2)c(=O)[nH]1`, the cytotoxicity at 10 µM stood at 3.46%.

For `COc1ncnc2c1CCN(C(=O)NCc1cccnc1)CC2`, the cytotoxicity at 10 µM was -133%. In the case of `O=C1CC2(CCCCN2C(=O)Cc2ccccc2)CN1c1cccnc1` (stereo not given) it was -2.71%; in that of `CS(=O)(=O)NC1CCN(C(=O)NCCNc2ccccn2)CC1`, -0.685%; in that of `CCC1c2ccccc2CCN1CCCS(C)(=O)=O` (stereo not given), 1.75%. In the case of `O=C(CN1CCOc2ccccc2C1)N1Cc2cnn(CCO)c2C1` it was -3.24%. To `N#Cc1ccc(N2CCCN(CC(=O)N3CCC3)CC2)cc1` belongs -8.38%; to `Cc1cc(C)c2[nH]c(=O)c(CN3CCC(O)(CN(C)C)C3)cc2c1` (stereo not given), -2.99%. As for `O=C(NCc1cc(Cl)ccn1)NCc1ccco1`, the cytotoxicity at 10 µM is 8.5%. With `Clc1ccccc1-c1nnc(CN2CCCC2Cn2cncn2)o1` (stereo not given), the cytotoxicity at 10 µM is -9.03%. As for `Cc1ccsc1CN(C)C(=O)c1cc2c([nH]c1=O)CCCC2=O`, the cytotoxicity at 10 µM is -5.36%. To `Cc1nc(-c2ccccc2)sc1C(=O)N(C1CC1)C1CC(=O)NC1=O` (stereo not given) belongs 2.78%; to `O=C(COCc1nc(-c2ccncc2)no1)N1CCCC1`, -10.7%. To `COc1ncc(-c2cc(NCCN(C)C)nc3[nH]ccc23)c(OC)n1` belongs -20.7%; to `COCCCNC(=O)CN(C)C(=O)c1cc2cc(C)ccc2nc1C`, -10.2%; to `CCC(=O)N1CCN(C(=O)Nc2cccc(F)c2)[C@H]2CS(=O)(=O)C[C@H]21`, -46.8%. To `Cc1ccc(C(=O)NC(CN2CCCC2=O)c2ccccc2)c(=O)[nH]1` (stereo not given) belongs -2.23%; to `CC1(c2ccc(Br)cc2)CC(=O)N(CC(N)=O)C1=O` (stereo not given), 2.05%; to `Cc1cc(C)c(CNC(=O)NCC(O)COc2ccccc2)c(=O)[nH]1` (stereo not given), -5.75%. Take `Cc1cc(-c2nccs2)nc(C2CCN(Cc3ccc(F)cc3)CC2)n1`: the cytotoxicity at 10 µM was found to be 6.54%.

Turning to `Cc1nn(-c2ccccc2)cc1C(=O)N1CCCN2CCCC2C1` (stereo not given), the cytotoxicity at 10 µM is -2.21%. In the case of `O=C(CC1CCc2ccccc21)NCCSc1cnn[nH]1` (stereo not given) it was 0.878%; in that of `O=C(COc1coc(CN2CCSCC2)cc1=O)c1ccccc1`, 9.21%; in that of `COCCN(CC(C)C)C(=O)c1cccc(Nc2cnccn2)c1`, -9.59%.

For the molecule `O=C(O)c1cccc2c(Br)cccc12`, the cytotoxicity at 10 µM came out at 3.38%. In the case of `COCC(=O)N1CCCC1c1nccnc1Nc1nc(C)cs1` (stereo not given) it was -3.36%; in that of `CC(C)(Oc1ccc2c(c1)CCCC2=O)C(=O)NCc1ccco1`, -2.74%; in that of `CC(O)(CCc1ccccc1)CNC(=O)c1ccsc1` (stereo not given), -1.18%. For `Cc1csc(CN2CC[C@H]3C[C@@H](c4nnc(C)[nH]4)O[C@@H]3C2)n1`, the cytotoxicity at 10 µM came out at 1.56%. To `Cc1ccc([C@]2(O)CC[C@H]3CN(Cc4cccc(F)c4F)C[C@H]32)nc1` belongs -8.38%; to `Cc1cc(N2CCCN(CCc3ccccc3)CC2)ccn1`, -3.67%. To `Cc1noc([C@H]2C[C@H]3OCC[C@H]3N(S(C)(=O)=O)C2)n1` belongs -115%; to `Cc1cnn(CC2CCCN2CC(=O)N(C)Cc2ccsc2)c1` (stereo not given), 3.82%. In the case of `CCS(=O)(=O)N(C)C1CCN(C(=O)c2ccc(C)c(C)c2)CC1` it was -2.76%; in that of `Cc1cccc(S(=O)(=O)NC(=O)c2ccc3c(c2)nnn3C)c1`, -8.97%. Take `Cc1csc([C@H]2C[C@@H]3CCN(C(=O)c4cnccn4)C[C@H]3O2)n1`: the cytotoxicity at 10 µM turned out to be 1.07%.

On to `CN(CC(=O)NC(Cc1ccsc1)c1cccnc1)Cc1ccccn1` (stereo not given), for which the cytotoxicity at 10 µM stood at 3.9%.

Turning to `Cc1cc(N2CCCC(OC(=O)CCN3CCCC3=O)C2)nc(C)n1` (stereo not given), the cytotoxicity at 10 µM turned out to be 2.58%.

For the molecule `CCOCCn1nc(C)cc1C(=O)N1CCN(C(C)C)C(CC)C1` (stereo not given), the cytotoxicity at 10 µM is -14.2%. In the case of `Cc1nc(C2CCN(C(=O)COC(C)C)CC2)cc(N2CCOCC2)n1` it was -8.8%. Take `CC(=O)N1CCN(C(=O)c2sccc2Br)CC1`: the cytotoxicity at 10 µM was found to be 6.83%. To `COCC(=O)Nc1ccc2c(c1)CN(C(=O)c1ccco1)CC2` belongs 7.58%; to `COc1ccccc1NCC(=O)NCc1cc[nH]n1`, 1.87%.

`Nc1nc(CC(=O)N2CCCC(CCc3cccc(F)c3)C2)cc(=O)[nH]1` (stereo not given): the cytotoxicity at 10 µM is -6.12%. To `Cc1cc(C)c2[nH]c(=O)c(CN3CCCC4(C3)CN(C)C(=O)O4)cc2c1` (stereo not given) belongs -14.3%; to `c1cnc2ccc(C[C@@H]3CC[C@H](CN4CCCOCC4)O3)cc2c1`, -1.6%.
